The target of series [1] is T1, Histone deacetylase 1/2/3 (Homo sapiens) (UniProt Q13547+O15379+Q92769). In words: Inhibition of HDAC1/2/3 in human HuH7-luc/neo cells assessed as ratio of H3K9/14ac content to the content of unmodified histone H3 at 1 uM incubated for 24 hrs by Western blot analysis relative to control. Format: cell-based. In a few lines:
(§1)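 Huh7-luc/neo cells were dosed after 24 h at 40-50% monolayer and exposed to compound for 24 h at 37 °C in 5% CO2. For α-tubulin and SMC3, cells were PBS-washed and lysed. Histone H3 was acid-extracted: TEB buffer with 0.5% Triton X-100, then 0.2 M HCl overnight at 4 °C, then neutralized. Western blots were blocked in 5% milk/PBST with overnight primary antibody at 4 °C. Values are acetylated/total normalized ratios versus control.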
A general note: Immunoblotting shows a protein as a band on a membrane.

The target in series [2] is T1, Histone deacetylase 1/2/3 (Homo sapiens). In words: Inhibition of HDAC1/2/3 in human HuH7-luc/neo cells assessed as ratio of H3K9/14ac content to the content of unmodified histone H3 at 3 uM incubated for 24 hrs by Western blot analysis relative to control. Format: cell-based. Put shortly: as §1
Another series has as its system Hepatitis C virus. As to the kind of experiment: Antiviral activity against HCV infected in human HuH7-luc/neo cells assessed as inhibition of viral replicon propagation incubated for 3 days by luciferase reporter gene assay. Format: functional, organism-based, Hepacivirus hominis. The conditions noted are these: 72 h. Put shortly:
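Huh7-luc/neo cells carrying a full-length HCV replicon with a luciferase gene. Cells were reseeded without G418 and dosed at 30-40% monolayer (48 h) over a range of concentrations. Incubation was 72 h at 37 °C in 5% CO2. Cells were then PBS-washed and lysed, and luciferase chemiluminescence was read. EC50 is the mean and standard deviation of at least four independent experiments.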
On the technique in general: A replicon is a self-replicating genome or part of one, used to study replication in cells.

Series [3] in a line: Cytotoxicity against human HuH7 cells assessed as reduction in cell viability incubated for 3 days by MTT assay. Format: cell-based, Huh-7. Put shortly:
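Huh7 cells were reseeded and dosed over a range of concentrations after 24 h (30-40% monolayer). Incubation was three days at 37 °C in 5% CO2, and viability was read by MTT. CC50 is the mean and standard deviation of at least six independent experiments.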

Series [4] in a line: Therapeutic index, ratio of CC50 for human HuH7 cells to EC50 for HCV infected in human HuH7-luc/neo cells. Format: toxicity, cell-based. The conditions noted are these: HuH7 cells (CC50) and HCV-infected HuH7-luc/neo cells (EC50).
Series [5] addresses T2, Protein deacetylase HDAC6 (Homo sapiens) (UniProt Q9UBN7).
T2 sequence (whole entry): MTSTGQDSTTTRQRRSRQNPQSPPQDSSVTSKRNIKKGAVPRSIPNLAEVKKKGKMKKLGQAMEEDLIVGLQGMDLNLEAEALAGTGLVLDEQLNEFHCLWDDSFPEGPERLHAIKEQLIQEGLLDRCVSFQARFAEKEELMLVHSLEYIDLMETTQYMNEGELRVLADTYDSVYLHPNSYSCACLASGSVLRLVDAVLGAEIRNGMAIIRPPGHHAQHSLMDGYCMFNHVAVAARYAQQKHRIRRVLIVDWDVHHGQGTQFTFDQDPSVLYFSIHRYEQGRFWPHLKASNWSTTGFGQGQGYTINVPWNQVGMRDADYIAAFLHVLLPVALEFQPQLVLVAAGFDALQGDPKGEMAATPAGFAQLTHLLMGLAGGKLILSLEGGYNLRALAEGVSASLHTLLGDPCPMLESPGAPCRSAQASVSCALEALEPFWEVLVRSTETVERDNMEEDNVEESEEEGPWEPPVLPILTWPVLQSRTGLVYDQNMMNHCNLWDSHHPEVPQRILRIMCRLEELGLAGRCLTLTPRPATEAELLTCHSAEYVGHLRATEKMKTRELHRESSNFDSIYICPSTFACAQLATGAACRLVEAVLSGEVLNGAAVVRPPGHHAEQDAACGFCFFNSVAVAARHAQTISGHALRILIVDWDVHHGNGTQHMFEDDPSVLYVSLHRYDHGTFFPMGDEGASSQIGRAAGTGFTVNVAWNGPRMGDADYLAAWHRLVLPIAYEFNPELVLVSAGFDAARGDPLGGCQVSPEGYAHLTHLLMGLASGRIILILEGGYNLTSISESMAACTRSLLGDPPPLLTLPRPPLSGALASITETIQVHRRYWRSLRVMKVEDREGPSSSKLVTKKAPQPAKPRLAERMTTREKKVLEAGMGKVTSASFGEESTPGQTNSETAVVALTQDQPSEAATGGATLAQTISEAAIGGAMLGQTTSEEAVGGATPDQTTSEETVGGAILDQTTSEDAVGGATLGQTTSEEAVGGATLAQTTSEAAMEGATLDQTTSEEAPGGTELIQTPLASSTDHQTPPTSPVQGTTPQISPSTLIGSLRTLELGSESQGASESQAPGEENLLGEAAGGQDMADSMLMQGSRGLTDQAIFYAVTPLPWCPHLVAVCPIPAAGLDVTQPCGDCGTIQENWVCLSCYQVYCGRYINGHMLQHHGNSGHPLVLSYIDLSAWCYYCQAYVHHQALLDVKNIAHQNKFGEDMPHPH
In words: Inhibition of HDAC6 in human HuH7-luc/neo cells assessed as ratio of alphaTubK40ac content to the content of unmodified alpha-tubulin at 1 uM incubated for 24 hrs by Western blot analysis relative to control. Format: cell-based. In a few lines:
as §1

Series [6] concerns the target T2, Protein deacetylase HDAC6 (Homo sapiens). In words: Inhibition of HDAC6 in human HuH7-luc/neo cells assessed as ratio of alphaTubK40ac content to the content of unmodified alpha-tubulin at 3 uM incubated for 24 hrs by Western blot analysis relative to control. Format: cell-based. In a few lines: as §1
Series [7] has as its target T3, Histone deacetylase 8 (Homo sapiens) (UniProt Q9BY41).
T3 sequence (whole entry): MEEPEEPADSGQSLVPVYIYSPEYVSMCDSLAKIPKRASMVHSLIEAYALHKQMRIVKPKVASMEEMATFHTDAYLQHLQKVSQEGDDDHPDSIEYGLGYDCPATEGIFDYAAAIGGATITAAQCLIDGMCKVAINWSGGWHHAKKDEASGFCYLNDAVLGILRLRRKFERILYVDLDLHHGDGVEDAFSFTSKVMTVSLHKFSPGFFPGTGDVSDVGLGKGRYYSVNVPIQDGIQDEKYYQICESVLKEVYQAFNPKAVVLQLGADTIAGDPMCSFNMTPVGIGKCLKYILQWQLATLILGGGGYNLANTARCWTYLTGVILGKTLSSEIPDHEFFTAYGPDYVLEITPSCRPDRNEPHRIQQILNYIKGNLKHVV
In words: Inhibition of HDAC8 in human HuH7-luc/neo cells assessed as ratio of SMC3K105/106ac content to the content of unmodified SMC3 at 0.1 uM incubated for 24 hrs by Western blot analysis relative to control. The format is cell-based. Put shortly: as §1

The target of series [8] is T3, Histone deacetylase 8 (Homo sapiens). In words: Inhibition of HDAC8 in human HuH7-luc/neo cells assessed as ratio of SMC3K105/106ac content to the content of unmodified SMC3 at 0.3 uM incubated for 24 hrs by Western blot analysis relative to control. Format: cell-based. In a few lines: as §1
For series [9] the target is unchanged. In words: Inhibition of HDAC8 in human HuH7-luc/neo cells assessed as ratio of SMC3K105/106ac content to the content of unmodified SMC3 at 1 uM incubated for 24 hrs by Western blot analysis relative to control. Format: cell-based. Put shortly: as §1
For series [10] the target is unchanged. In words: Inhibition of HDAC8 in human HuH7-luc/neo cells assessed as ratio of SMC3K105/106ac content to the content of unmodified SMC3 at 3 uM incubated for 24 hrs by Western blot analysis relative to control. Format: cell-based. Put shortly: as §1
Series [11] shares this target. As to the kind of experiment: Inhibition of HDAC8 in human HuH7-luc/neo cells assessed as ratio of SMC3K105/106ac content to the content of unmodified SMC3 at 10 uM incubated for 24 hrs by Western blot analysis relative to control. Format: cell-based. In a few lines: as §1
In series [12] the target is T1, Histone deacetylase 1/2/3 (Homo sapiens). As to the kind of experiment: Inhibition of HDAC1/2/3 in human HuH7-luc/neo cells assessed as ratio of H3K9/14ac content to the content of unmodified histone H3 at 0.3 uM incubated for 24 hrs by Western blot analysis relative to control. Format: cell-based. Put shortly:
as §1

As usually defined, the EC50 is the midpoint of the concentration-response curve. What is called CC50 is the concentration giving 50% cytotoxicity.

For `O=C(/C=C/c1ccccc1OCCc1ccccc1)NO`, the fold change (FC) in [1] came out at 2.39; in [2], 4.34; in series [5], 0.64; in [6] it was 0.8; in [7] it was 1.84; in series [8] it was 2.03. The fold change (FC) in series [9] was found to be 1.98; in series [10], 3.17; in series [11], 3.78. The concentration giving a half-maximal response (EC50) in the series with Hepatitis C virus turned out to be 0.32 µM. Further, in series [3], the CC50 at 72 h came to 83 µM. The selectivity ratio in series [4] amounted to 260.

As to `O=C(/C=C/c1ccccc1OCCOc1ccccc1)NO`, the fold change (FC) in series [1] came out at 1.47; in [2], 1.94; in series [5] it was 0.5; in [6], 0.69; in [7], 1.58; in [8], 2.07. Also, the values for the fold change (FC) in series [9], in series [10] and in [11] were 2.14, 3.18 and 2.87, respectively. For the same compound, the concentration giving a half-maximal response (EC50) in the series with Hepatitis C virus came out at 0.37 µM. In addition, the CC50 at 72 h in series [3] is 45 µM. Further, the selectivity ratio in [4] stood at 120.

On to `O=C(/C=C/c1ccccc1Oc1ccccc1)NO`, for which the fold change (FC) came out at 0.9 in series [1]; 1.46 in series [2]; 0.62 in [12]; 0.74 in series [5]; 1.01 in series [6]; 1.7 in series [7]. For the same compound, the fold change (FC) in [8] came to 2.03; in series [9] it was 2.15; in [10], 2.66; in series [11], 3.14. In addition, the EC50 in the series with Hepatitis C virus came to 0.4 µM. The CC50 at 72 h in [3] is 66 µM. Further, in series [4], the selectivity ratio is 165.

For the compound `O=C(/C=C/c1ccccc1OCc1ccccc1)NO`, the fold change (FC) is 0.95 in [1]; 1.48 in series [2]; 2.46 in series [5]; 1.99 in [6]; 1.51 in series [7]; 1.19 in series [8]. The fold change (FC) in series [9] is 1.61; in series [10] it was 2.16; in series [11], 3.14. Also, in the series on Hepatitis C virus, the EC50 turned out to be 0.25 µM. Also, in series [3], the CC50 at 72 h worked out at 31 µM. For the same compound, the selectivity ratio in series [4] is 120.

These data come from ChEMBL document CHEMBL4311979, “Structural isomers of cinnamic hydroxamic acids block HCV replication via different mechanisms” (Eur J Med Chem, 2019).
